Assay results published in ChEMBL document CHEMBL1122278, “Gastric antisecretory 9H-xanthen-9-amines” (1983).

How the values were obtained:
Rattus norvegicus [1] = experiment: Gastric antisecretory activity in pylorus ligated rat at a concentration of 50 mg/kg perorally, expressed as % decrease in mean titratable acid output of gastric juice in treated vs. control groups.; type: functional; conditions: route oral
Procedure, shortened: (§1)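 Male Carworth Farms rats (270–360 g), fasted 18 h with water; compound in PEG 200 by gavage 1 h before pylorus ligation under ether. Killed 2 h after ligation; juice centrifuged, volume and pH measured, supernatant titrated with NaOH to pH 7.4, output = volume × titre. Mean of six to seven animals against controls.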

Rattus norvegicus [2] = experiment: Gastric antisecretory activity in pylorus-ligated rat at a concentration of 50 mg/kg perorally, expressed as increase in mean pH.; type: functional; conditions: route oral; procedure, shortened: as §1
Rattus norvegicus [3] = experiment: Effect of peroral administration of compound on acid secretion inhibition in the PLR; Value ranges from 4.1-12.1; type: functional
Rattus norvegicus [4] = experiment: Effect of peroral administration of compound on acid secretion inhibition in the PLR; NS means no significant dose response.; type: functional, organism-based
Procedure, shortened: (§2)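 Rats (male Carworth Farms, 270–360 g) fasted 18 h; compound in PEG 200 by gavage 1 h before pylorus ligation under ether, six per group. Gastric contents collected 2 h post-ligation; pH, volume, titre (NaOH to pH 7.4) measured, output = volume × titre.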

Rattus norvegicus [5] = experiment: Effect of intraduodenal administration of compound on acid secretion inhibition in the PLR; Value ranges from 0.9-4.7; type: functional
Rattus norvegicus [6] = experiment: Effect of intraduodenal administration of compound on acid secretion inhibition in the PLR; Value ranges from 4.7-9; type: functional
Rattus norvegicus [7] = experiment: Effect of intraduodenal administration of compound on acid secretion inhibition in the PLR; Value ranges from 0.5-2.7; type: functional
Rattus norvegicus [8] = experiment: Effect of peroral administration of compound on acid secretion inhibition in the PLR; Value ranges from 8.8-14.7; type: functional
Rattus norvegicus [9] = experiment: Gastric antisecretory activity, in pylorus ligated rat (PLR,50 mg/kg po), expressed as % decrease in mean titratable acid output of gastric juice in treated vs. control groups; type: functional; procedure, shortened: as §1
Rattus norvegicus [10] = experiment: Gastric antisecretory activity, in pylorus ligated rat (PLR,50 mg/kg po), expressed as increase in mean pH; type: functional; procedure, shortened: as §1
Rattus norvegicus [11] = experiment: Effect of peroral administration of compound on acid secretion inhibition in the PLR; Value ranges from 4.0-13.6; type: functional; procedure, shortened: as §2
Rattus norvegicus [12] = experiment: Effect of intraduodenal administration of compound on acid secretion inhibition in the PLR; Value ranges from 0.6-6.7; type: functional
Rattus norvegicus [13] = experiment: Effect of intravenous administration of compound on acid secretion inhibition in the PLR; Value ranges from 0.7-5.0; type: functional
Procedure, shortened: (§3)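 Male Carworth Farms rats (270–360 g), fasted 18 h, pylorus ligated under ether; compound in PEG 200 given intravenously at ligation, six rats per group. Gastric contents taken 2 h after ligation, centrifuged, titrated with NaOH to pH 7.4; output = volume × titre.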

Rattus norvegicus [14] = experiment: Effect of intraduodenal administration of compound on acid secretion inhibition in the PLR; Value ranges from 0.5-4.4; type: functional
Rattus norvegicus [15] = experiment: Effect of intravenous administration of compound on acid secretion inhibition in the PLR; Value ranges from 1.5-9.5; type: functional; procedure, shortened: as §3
Rattus norvegicus [16] = experiment: Gastric antisecretory activity in pylorus-ligated rat at a concentration of 50 mg/kg po, expressed as increase in mean pH; NS means no significant change; type: functional, organism-based; set-up: dose 50 mg/kg; procedure, shortened: as §1
Rattus norvegicus [17] = experiment: Gastric antisecretory activity in pylorus-ligated rat at a concentration of 50 mg/kg po, expressed as increase in mean pH; NS means no significant change.; type: functional, organism-based; set-up: dose 50 mg/kg; procedure, shortened: as §1
Rattus norvegicus [18] = experiment: Gastric antisecretory activity in pylorus ligated rat at a concentration of 50 mg/kg po, expressed as % decrease in mean titratable acid output of gastric juice in treated vs. control groups; NS means no significant change.; type: functional, organism-based; set-up: dose 50 mg/kg; procedure, shortened: as §1
Rattus norvegicus [19] = experiment: Effect of peroral administration of compound on acid secretion inhibition in the PLR;Value ranges from 3.6-12.2; type: functional; procedure, shortened: as §2
Rattus norvegicus [20] = experiment: Effect of peroral administration of compound on acid secretion inhibition in the PLR; Value ranges from 2.6-8.5; type: functional; procedure, shortened: as §2
Rattus norvegicus [21] = experiment: Effect of peroral administration of compound on acid secretion inhibition in the PLR; Value ranges from 4.3-16.3; type: functional; procedure, shortened: as §2
Rattus norvegicus [22] = experiment: Effect of intraduodenal administration of compound on acid secretion inhibition in the PLR; Value ranges from 0.3-2.9; type: functional
Rattus norvegicus [23] = experiment: Effect of intraduodenal administration of compound on acid secretion inhibition in the PLR; Value ranges from 0.2-2.1; type: functional
Rattus norvegicus [24] = experiment: Effect of intravenous administration of compound on acid secretion inhibition in the PLR; Value ranges from 1.8-5.9; type: functional; procedure, shortened: as §3
Rattus norvegicus [25] = experiment: Effect of intravenous administration of compound on acid secretion inhibition in the PLR; Value ranges from 4.0-19.3; type: functional; procedure, shortened: as §3

SMILES | Delta TAO (Rattus norvegicus [1]) | Delta pH (Rattus norvegicus [2]) | other results
c1ccc2c(c1)Oc1ccccc1C2NC1=NCCS1 | 95 | 3.6 | 
CC(Cc1ccccn1)NC1c2ccccc2Oc2ccccc21 (stereo unspecified) | 89 | 3.8 | Acid output (Rattus norvegicus [3]): 7.3 u equiv of [H+] 2hr-1; ED50 (Rattus norvegicus [4]): Not significant; Volume (Rattus norvegicus [5]): 2.2 ml 2hr-1; ED50 (Rattus norvegicus [6]): 6.3 m equiv [H+] l-1; Acid output (Rattus norvegicus [7]): 1.3 u equiv of [H+] 2hr-1; ED50 (Rattus norvegicus [8]): 11.4 m equiv [H+] l-1
NC1c2ccccc2Oc2ccccc21 | 93 | 4.5 | 
c1ccc2c(c1)Oc1ccccc1C2NC1CN2CCC1CC2 (stereo unspecified) | 65 | 2.4 | 
CCN1CCCC(N(C)C2c3ccccc3Oc3ccccc32)C1 (stereo unspecified) | 98 | 5.1 | 
CCOC(=O)N1CCN(C2c3ccccc3Oc3ccccc32)CC1 |  | 2.2 | 
CCN(CCc1ccccn1)C1c2ccccc2Oc2ccccc21 | 86 | 4.3 | 
c1ccc2c(c1)Oc1ccccc1C2NCCN1CCOCC1 | 47 | 2.6 | 
c1ccc2c(c1)Oc1ccccc1C2NCC1CCCCO1 (stereo unspecified) | 87 | 3.6 | 
c1cncc(C2CCCN2C2c3ccccc3Oc3ccccc32)c1 (stereo unspecified) | 65 | 1.8 | 
c1ccc2c(c1)Oc1ccccc1C2NCc1ccncc1 | 77 | 3.6 | 
CCO/C(C)=N\C1c2ccccc2Oc2ccccc21 |  |  | Delta TAO (Rattus norvegicus [9]): 97; Delta pH (Rattus norvegicus [10]): 4.4
c1ccc2c(c1)Oc1ccccc1C2NCCn1ccnc1 | 98 | 5.8 | ED50 (Rattus norvegicus [11]): 7.7 mg/kg; ED50 (Rattus norvegicus [4]): Not significant; ED50 (Rattus norvegicus [12]): 2.4 mg/kg; ED50 (Rattus norvegicus [13]): 2 mg/kg; ED50 (Rattus norvegicus [14]): 1.7 mg/kg; ED50 (Rattus norvegicus [15]): 3.3 mg/kg
c1ccc(CCCNC2c3ccccc3Oc3ccccc32)nc1 | 99 | 5.7 | 
c1ccc(NNC2c3ccccc3Oc3ccccc32)cc1 |  |  | Delta pH (Rattus norvegicus [16]): Not significant
CN1CCCN(C2c3ccccc3Oc3ccccc32)CC1 | 92 | 4.6 | 
CN(C1c2ccccc2Oc2ccccc21)C1c2ccccc2Oc2ccccc21 | 72 |  | Delta pH (Rattus norvegicus [17]): Not significant
NC(=O)N(O)C1c2ccccc2Oc2ccccc21 |  |  | Delta TAO (Rattus norvegicus [9]): 88; Delta pH (Rattus norvegicus [10]): 1.9
O=C(NC1c2ccccc2Oc2ccccc21)c1ccccc1O |  |  | Delta pH (Rattus norvegicus [17]): Not significant; Delta TAO (Rattus norvegicus [18]): Not significant
O=C1CCC(=O)N1C1c2ccccc2Oc2ccccc21 |  |  | Delta pH (Rattus norvegicus [17]): Not significant; Delta TAO (Rattus norvegicus [18]): Not significant
c1ccc(CNC2c3ccccc3Oc3ccccc32)cc1 | 69 | 1.9 | 
CN(C)CC1CCCCN1C1c2ccccc2Oc2ccccc21 (stereo unspecified) | 95 | 5.2 | 
c1cncc(CNC2c3ccccc3Oc3ccccc32)c1 | 94 | 4.2 | 
c1cnc(NC2c3ccccc3Oc3ccccc32)nc1 | 48 |  | Delta pH (Rattus norvegicus [16]): Not significant
CC1=NCCN1CCNC1c2ccccc2Oc2ccccc21 | 88 | 3 | 

SMILES | Delta TAO (Rattus norvegicus [1]) | Delta pH (Rattus norvegicus [2]) | other results
c1ccc(N2CCN(C3c4ccccc4Oc4ccccc43)CC2)nc1 |  |  | Delta pH (Rattus norvegicus [16]): Not significant; ED50 (Rattus norvegicus [18]): Not significant
c1ccc(CNC2c3ccccc3Oc3ccccc32)nc1 | 96 | 4.8 | 
c1ccc(CCNC2c3ccccc3Oc3ccccc32)nc1 | 99 | 5.9 | 
CN1CCN(C2c3ccccc3Oc3ccccc32)CC1 | 97 | 5.4 | ED50 (Rattus norvegicus [4]): Not significant; ED50 (Rattus norvegicus [19]): 6.8 mg/kg
CC(=N)NC1c2ccccc2Oc2ccccc21 | 88 | 1.1 | 
O=S1(=O)CCC(NC2c3ccccc3Oc3ccccc32)C1 (stereo unspecified) | 57 | 1.5 | 
CS(=O)(=O)NC1c2ccccc2Oc2ccccc21 |  |  | Delta pH (Rattus norvegicus [16]): Not significant; Delta TAO (Rattus norvegicus [18]): Not significant
CN(C)C1CCN(C2c3ccccc3Oc3ccccc32)CC1 | 97 | 5.8 | 
c1ccc(NNC2c3ccccc3Oc3ccccc32)nc1 | 73 | 1.4 | 
NS(=O)(=O)NC1c2ccccc2Oc2ccccc21 | 87 | 2 | 
CC(CCCc1ccccn1)NC1c2ccccc2Oc2ccccc21 (stereo unspecified) | 100 | 6.1 | 
CN(Cc1cccnc1)C1c2ccccc2Oc2ccccc21 | 92 | 3.6 | 
CN1CCC(NC2c3ccccc3Oc3ccccc32)CC1 | 99 | 6.4 | 
CN(CCc1ccccn1)C1c2ccccc2Oc2ccccc21 | 99 | 5.6 | ED50 (Rattus norvegicus [4]): Not significant; ED50 (Rattus norvegicus [20]): 4.8 mg/kg
C=CCN(CC=C)C1c2ccccc2Oc2ccccc21 |  | 1.3 | 
C=CCNC1c2ccccc2Oc2ccccc21 |  | 4.4 | Delta TAO (Rattus norvegicus [18]): Not significant
Cc1cc(C)n(C2c3ccccc3Oc3ccccc32)n1 |  |  | Delta pH (Rattus norvegicus [16]): Not significant; Delta TAO (Rattus norvegicus [18]): Not significant
O=CNNC1c2ccccc2Oc2ccccc21 |  |  | Delta TAO (Rattus norvegicus [9]): 80; Delta pH (Rattus norvegicus [10]): 2
CN(C)C1CCCN(C2c3ccccc3Oc3ccccc32)C1 (stereo unspecified) | 80 | 3.1 | ED50 (Rattus norvegicus [21]): 8.9 mg/kg; ED50 (Rattus norvegicus [4]): Not significant; ED50 (Rattus norvegicus [22]): 1.2 mg/kg; ED50 (Rattus norvegicus [23]): 0.9 mg/kg; ED50 (Rattus norvegicus [24]): 3.2 mg/kg; ED50 (Rattus norvegicus [25]): 6.3 mg/kg
c1ccc2c(c1)Oc1ccccc1C2N1CCNCC1 | 98 | 5.3 | 
O=S(=O)(NC1c2ccccc2Oc2ccccc21)c1ccccc1 |  |  | Delta pH (Rattus norvegicus [16]): Not significant; Delta TAO (Rattus norvegicus [18]): Not significant
O=C(NC1c2ccccc2Oc2ccccc21)OCc1ccccc1 |  |  | Delta pH (Rattus norvegicus [17]): Not significant; Delta TAO (Rattus norvegicus [18]): Not significant
c1cncc(NC2c3ccccc3Oc3ccccc32)c1 |  |  | Delta pH (Rattus norvegicus [16]): Not significant; Delta TAO (Rattus norvegicus [18]): Not significant
c1ccc2c(c1)Oc1ccccc1C2Nc1nccs1 |  |  | Delta pH (Rattus norvegicus [16]): Not significant
